{"source": "paper PMC4312721", "about": "(Biochimica et biophysica acta, 2014)", "key": {"PLD": {"test_system": "PLD", "settings": "cited from earlier work"}, "[1]": {"test_system": "breast cancer cells (MDA-MB-231)", "test": "Cell invasion assay", "type": "cell-based", "settings": "300 nM, 700 nM; not in cells overexpressing resistant PLD2 mutants", "method_in_brief": "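PLD2 mutant constructs were overexpressed by transfection. After transfection, cells were harvested and treated with the test compound at 300 or 700 nM for 20 min. Invasion was then run in Matrigel inserts.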"}, "recombinant PLD2 [2]": {"molecular_target": "T1, recombinant PLD2 (Homo sapiens, UniProt O14939)", "T1 sequence (O14939 whole entry, species assumed)": "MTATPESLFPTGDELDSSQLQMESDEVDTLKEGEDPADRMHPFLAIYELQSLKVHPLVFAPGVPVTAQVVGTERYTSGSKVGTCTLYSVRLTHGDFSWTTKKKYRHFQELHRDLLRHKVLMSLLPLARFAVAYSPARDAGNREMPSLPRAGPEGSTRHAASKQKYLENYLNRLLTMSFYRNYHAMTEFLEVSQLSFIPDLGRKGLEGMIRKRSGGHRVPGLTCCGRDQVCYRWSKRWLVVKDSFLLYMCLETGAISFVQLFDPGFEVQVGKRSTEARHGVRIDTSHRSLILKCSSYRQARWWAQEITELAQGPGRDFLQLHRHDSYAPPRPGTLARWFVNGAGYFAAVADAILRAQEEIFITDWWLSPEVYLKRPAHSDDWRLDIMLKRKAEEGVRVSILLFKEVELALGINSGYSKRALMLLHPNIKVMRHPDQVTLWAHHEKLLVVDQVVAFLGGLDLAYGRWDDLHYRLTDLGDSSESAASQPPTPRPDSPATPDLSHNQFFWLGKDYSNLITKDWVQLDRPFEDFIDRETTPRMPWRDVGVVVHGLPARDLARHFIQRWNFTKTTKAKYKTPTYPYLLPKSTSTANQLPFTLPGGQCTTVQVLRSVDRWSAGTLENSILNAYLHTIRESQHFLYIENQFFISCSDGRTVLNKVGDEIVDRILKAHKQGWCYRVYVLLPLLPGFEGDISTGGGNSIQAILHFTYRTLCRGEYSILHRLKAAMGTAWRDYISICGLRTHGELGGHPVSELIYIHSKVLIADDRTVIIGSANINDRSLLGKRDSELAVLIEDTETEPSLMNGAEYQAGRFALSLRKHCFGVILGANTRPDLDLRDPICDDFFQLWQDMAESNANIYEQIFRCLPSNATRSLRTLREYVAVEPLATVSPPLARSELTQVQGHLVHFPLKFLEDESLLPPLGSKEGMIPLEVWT", "test": "Lipase assay of recombinant PLD2 with increasing concentrations of PIP2", "type": "biochemical", "settings": "300 nM inhibitor, fixed PC8", "method_in_brief": "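Baculovirus-expressed, TALON-enriched full-length PLD2 was left untreated or treated with 300 nM inhibitor. It was then run in the lipase assay with increasing PIP2 concentrations and a fixed concentration of PC8 substrate. Activity was read as radiolabelled phosphatidylbutanol, co-migrating with PBut standards, by scintillation counting.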"}, "PLD2 mutants [3]": {"test_system": "PLD2 mutants", "test": "Lipase activity of PLD2 mutants overexpressed in COS7 cells", "type": "biochemical", "method_in_brief": "(§1)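 COS-7 cells in DMEM/10% FBS were transfected at 60% confluence with 1–6 μg plasmid (PLD2 mutants) using Lipofectamine/Plus, with 3 h exposure and 48 h expression. Lysates were treated with 300 nM test compound for 25 min. The lipase assay ran 20 min at 30 °C with shaking and was stopped with ice-cold chloroform/methanol (1:2). Lipids were separated by TLC, and [3H]-phosphatidylbutanol was quantified by scintillation counting.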"}, "recombinant PLD2 [4]": {"molecular_target": "T1, recombinant PLD2", "test": "Enzyme inhibition kinetics with purified recombinant PLD2", "type": "biochemical", "settings": "300 nM inhibitor; for Effect on Km / Effect on Vmax / Type of inhibition (Lineweaver Burk plot): increasing PC", "method_in_brief": "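Purified full-length PLD2 was expressed in Sf21 insect cells with a baculovirus system and enriched on TALON matrix. Two assay formats were used. In one, increasing enzyme amounts, untreated or with 300 nM inhibitor, were run with fixed PC at 3.5 mM. In the other, fixed enzyme, ± 300 nM inhibitor, was run with increasing PC. [3H]-phosphatidylbutanol co-migrating with PBut standards was measured by scintillation counting. Data were plotted as Michaelis-Menten and Lineweaver-Burk plots.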"}, "PLD1 [5]": {"molecular_target": "T2, PLD1 (Homo sapiens, UniProt Q13393)", "T2 sequence (Q13393 1-1074)": "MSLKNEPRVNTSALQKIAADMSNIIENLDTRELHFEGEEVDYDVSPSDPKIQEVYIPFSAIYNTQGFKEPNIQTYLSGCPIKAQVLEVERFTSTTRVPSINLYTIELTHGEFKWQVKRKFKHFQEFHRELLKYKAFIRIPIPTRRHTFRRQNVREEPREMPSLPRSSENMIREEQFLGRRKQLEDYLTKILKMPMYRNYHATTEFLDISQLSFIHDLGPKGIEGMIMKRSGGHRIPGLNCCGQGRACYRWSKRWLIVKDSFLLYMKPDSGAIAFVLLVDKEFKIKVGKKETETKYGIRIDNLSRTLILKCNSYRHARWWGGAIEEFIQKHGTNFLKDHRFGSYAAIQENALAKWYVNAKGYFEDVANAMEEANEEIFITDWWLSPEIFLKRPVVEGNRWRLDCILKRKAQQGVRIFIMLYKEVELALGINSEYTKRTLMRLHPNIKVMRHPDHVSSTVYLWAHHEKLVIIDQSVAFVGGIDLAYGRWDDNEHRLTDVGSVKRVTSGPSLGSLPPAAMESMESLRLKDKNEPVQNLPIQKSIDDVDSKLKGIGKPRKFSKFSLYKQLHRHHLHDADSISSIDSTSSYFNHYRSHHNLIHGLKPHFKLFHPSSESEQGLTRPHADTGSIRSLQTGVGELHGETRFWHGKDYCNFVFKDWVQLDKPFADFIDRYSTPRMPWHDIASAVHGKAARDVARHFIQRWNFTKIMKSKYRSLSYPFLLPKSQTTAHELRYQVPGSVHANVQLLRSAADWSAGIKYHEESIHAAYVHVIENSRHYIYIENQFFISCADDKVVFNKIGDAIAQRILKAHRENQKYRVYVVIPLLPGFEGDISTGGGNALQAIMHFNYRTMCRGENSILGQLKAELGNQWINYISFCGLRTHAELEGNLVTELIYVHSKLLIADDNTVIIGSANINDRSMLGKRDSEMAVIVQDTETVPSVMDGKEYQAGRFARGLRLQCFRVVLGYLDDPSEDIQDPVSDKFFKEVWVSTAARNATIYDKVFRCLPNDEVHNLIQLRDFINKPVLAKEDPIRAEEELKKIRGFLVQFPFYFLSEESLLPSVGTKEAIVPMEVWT", "test": "Phospholipase", "type": "biochemical"}, "PLD1 [6]": {"molecular_target": "T2, PLD1", "settings": "inhibiting PLD1 in the tumor microenvironment ref Chen, Hongu et al. 2012; cited from earlier work"}, "[7]": {"settings": "in vivo ref Monovich, Mugrage et al. 2007; cited from earlier work"}, "PLD2 mutants [8]": {"molecular_target": "PLD2 mutants (Homo sapiens, UniProt O14939, S757A)", "sequence (O14939 whole entry S757A)": "as the sequence (O14939 whole entry, species assumed) above, with S757A counted along it", "test": "Lipase activity of PLD2 mutants overexpressed in COS7 cells", "type": "biochemical", "settings": "300 nM", "method_in_brief": "as §1"}, "PLD2": {"test_system": "PLD2", "settings": "xenograft mice models ref Henkels, Boivin et al. 2013; cited from earlier work"}, "[9]": {"settings": "ref Lewis JA et al, Bioorg Med Chem Lett, 2009"}}, "note": "Like-named read-outs stand apart in the source and are kept apart here."}
{"molecule": "O=C(NCCN1CCC2(CC1)C(=O)NCN2c1cccc(F)c1)c1ccc2ccccc2c1", "note": "[NFOT, N-[2-[1-(3-Fluorophenyl)-4-oxo-1,3,-8-triazaspiro[4,5]dec-8-yl]ethyl]-2-naphthalenecarboxamide]", "values": [{"measurement": "Isoform specificity", "setting": "PLD; ref Lavieri RR et al, J Med Chem, 2010", "result": "PLD2 inhibitor"}, {"measurement": "Cell invasion of cancer cells", "setting": "[1]", "result": "prevents cell invasion"}, {"measurement": "PLD2 inhibition with increasing concentrations of PIP2", "setting": "recombinant PLD2 [2]", "result": "enzyme activity was regained back"}, {"measurement": "Inhibition of PLD2-H158Q, Y165F, L173A, R210/212A, F244N/L245/L246A, S648A and S757A lipase activity", "setting": "PLD2 mutants [3]; 300 nM", "result": "demonstrated resistance"}, {"measurement": "Inhibition of PLD2-R210A/R212A, F244N/L245/L246A, S648A and S757A lipase activity", "setting": "PLD2 mutants [3]; range of inhibitor concentrations, Figure 5", "result": "partially resistant to inhibition"}, {"measurement": "Effect on Km", "setting": "recombinant PLD2 [4]", "result": "increase the Km"}, {"measurement": "Effect on Vmax", "setting": "recombinant PLD2 [4]", "result": "decreasing the Vmax"}, {"measurement": "Type of inhibition (Lineweaver Burk plot)", "setting": "recombinant PLD2 [4]", "result": "mixed-type inhibition"}]}
{"molecule": "O=C(NCCN1CCC(n2c(=O)[nH]c3ccccc32)CC1)c1cc2cc(F)ccc2[nH]1", "note": "[FIPI, N-[2-[4-(2,3-dihydro-2-oxo-1H-benzimidazol-1-yl)-1-piperidinyl]ethyl]-5-fluoro-1H-indole-2-carboxamide]", "values": [{"measurement": "IC50", "setting": "PLD1 [5]", "result": 30, "unit": "nM"}, {"measurement": "Metastasis and angiogenesis", "setting": "PLD1 [6]", "result": "dampens metastasis and angiogenesis"}, {"measurement": "Isoform specificity", "setting": "PLD; ref Su W et al, Mol Pharmacol, 2009", "result": "Dual (PLD1 and PLD2) inhibitor"}, {"measurement": "bioavailability", "setting": "[7]", "result": 18, "unit": "%"}, {"measurement": "half-life in vivo", "setting": "[7]", "result": 5.5, "unit": "h"}, {"measurement": "PLD2 inhibition with increasing concentrations of PIP2", "setting": "recombinant PLD2 [2]", "result": "FIPI inhibited the enzyme"}, {"measurement": "Inhibition of lipase activity of the battery of PLD2 mutants", "setting": "PLD2 mutants [3]; 300 nM", "result": "inhibited most of the mutants"}, {"measurement": "Inhibition of PLD2-S757A lipase activity", "setting": "PLD2 mutants [8]", "result": "resistant"}, {"measurement": "Competition by increasing enzyme or substrate", "setting": "recombinant PLD2 [4]", "result": "not totally competed off"}, {"measurement": "Effect on Km", "setting": "recombinant PLD2 [4]", "result": "increase the Km"}, {"measurement": "Effect on Vmax", "setting": "recombinant PLD2 [4]", "result": "decreasing the Vmax"}, {"measurement": "Type of inhibition (Lineweaver Burk plot)", "setting": "recombinant PLD2 [4]", "result": "mixed-type inhibition"}]}
{"molecule": "CC(CN1CCC(n2c(=O)[nH]c3cc(Cl)ccc32)CC1)NC(=O)c1ccc2ccccc2c1", "note": "(stereo not shown) [NBOD, N-[2-[4-(5-chloro-2,3-dihydro-2-oxo-1H-benzimidazol-1-yl)-1-piperidinyl]-1-methylethyl]-2-naphthalenecarboxamide]", "values": [{"measurement": "Isoform specificity", "setting": "PLD; [9]", "result": "PLD1 inhibitor"}]}
{"molecule": "C[C@@H](CN1CCC(n2c(=O)[nH]c3cc(Br)ccc32)CC1)NC(=O)[C@@H]1C[C@H]1c1ccccc1", "note": "[RBPC, (1R,2R)-N-([S]-1-{4-[5-bromo-2-oxo-2,3-dihydro-1H-benzo(d)imidazol-1-yl]piperidin-1-yl}propan-2-yl)-2-phenylcyclopropanecarboxamide]", "values": [{"measurement": "Inhibition of PLD activity in PLD1 overexpressed samples", "setting": "PLD1 [5]; Figure 1", "result": "did not efficiently inhibit PLD activity"}, {"measurement": "Isoform specificity", "setting": "PLD; [9]", "result": "PLD1 inhibitor"}]}
{"molecule": "O=C(NCCN1CCC2(CC1)C(=O)NCN2c1ccccc1)c1ccc2ccccc2c1", "note": "[NOPT, N-[2-(4-oxo-1-phenyl-1,3,8-triazaspiro[4,5]dec-8-yl)ethyl]-2-naphthalenecarboxamide]", "values": [{"measurement": "Tumor metastasis and cell invasion", "setting": "PLD2", "result": "inhibited tumor metastasis and cell invasion"}, {"measurement": "Isoform specificity", "setting": "PLD; [9]", "result": "PLD2 inhibitor"}]}
